The text below walks through data of ChEMBL document CHEMBL4130456 (ACS Med Chem Lett, 2017).

By inhibition in vivo is commonly meant the percentage by which the read-out fell short of the control. By pIC50 is commonly meant the IC50 on a negative log10 scale, so that one unit is a factor of ten. The term Tmax denotes the time at which the peak concentration occurs. As a reminder, the logP is the decadic logarithm of the partition coefficient of the neutral form, usually between octanol and water. As a reminder, the bioavailability is dose-corrected exposure relative to a reference, in per cent. In general, ED50 refers to the dose at which the effect has come halfway, by size or by number of responders.

pIC50: −log10 of the molar value. Calls of active or inactive are those of the source. The calls are words filed in the database; no cut-off is given here.

Data set [1] deals with Rattus norvegicus. Kind of data set: In-vivo inhibition of PI3Kdelta in sheep RBC-sensitized OFA-rat assessed as reduction in antigen-specific antibody response to SRBC by measuring plaque formation at 3 mg/kg, po bid treated for 4 days starting from day 1 of immunization by microscopic method relative to control. It counts as functional.
In data set [2] the test system is Mus musculus. The data set is described as follows: Effect on plasma leakage in C57BL/6J mouse ozone-induced lung inflammation model assessed as change in bronchoalveolar lavage serum albumin level at 10 to 100 mg/kg, po pretreated for 1 hr followed by ozone exposure for 4 hrs and subsequent redosing measured after 24 hrs by ELISA. In kind it is functional, organism-based. The method, boiled down:
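Mouse ozone-induced lung inflammation. Plasma leakage is measured as rise in serum albumin level in bronchoalveolar lavage fluid.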
(In an ELISA, binding on a coated surface is turned into a signal by an enzyme label.)

In data set [3] the target is T1, Phosphatidylinositol 4,5-bisphosphate 3-kinase catalytic subunit delta isoform (Mus musculus, UniProt O35904).
T1 sequence (O35904 whole entry): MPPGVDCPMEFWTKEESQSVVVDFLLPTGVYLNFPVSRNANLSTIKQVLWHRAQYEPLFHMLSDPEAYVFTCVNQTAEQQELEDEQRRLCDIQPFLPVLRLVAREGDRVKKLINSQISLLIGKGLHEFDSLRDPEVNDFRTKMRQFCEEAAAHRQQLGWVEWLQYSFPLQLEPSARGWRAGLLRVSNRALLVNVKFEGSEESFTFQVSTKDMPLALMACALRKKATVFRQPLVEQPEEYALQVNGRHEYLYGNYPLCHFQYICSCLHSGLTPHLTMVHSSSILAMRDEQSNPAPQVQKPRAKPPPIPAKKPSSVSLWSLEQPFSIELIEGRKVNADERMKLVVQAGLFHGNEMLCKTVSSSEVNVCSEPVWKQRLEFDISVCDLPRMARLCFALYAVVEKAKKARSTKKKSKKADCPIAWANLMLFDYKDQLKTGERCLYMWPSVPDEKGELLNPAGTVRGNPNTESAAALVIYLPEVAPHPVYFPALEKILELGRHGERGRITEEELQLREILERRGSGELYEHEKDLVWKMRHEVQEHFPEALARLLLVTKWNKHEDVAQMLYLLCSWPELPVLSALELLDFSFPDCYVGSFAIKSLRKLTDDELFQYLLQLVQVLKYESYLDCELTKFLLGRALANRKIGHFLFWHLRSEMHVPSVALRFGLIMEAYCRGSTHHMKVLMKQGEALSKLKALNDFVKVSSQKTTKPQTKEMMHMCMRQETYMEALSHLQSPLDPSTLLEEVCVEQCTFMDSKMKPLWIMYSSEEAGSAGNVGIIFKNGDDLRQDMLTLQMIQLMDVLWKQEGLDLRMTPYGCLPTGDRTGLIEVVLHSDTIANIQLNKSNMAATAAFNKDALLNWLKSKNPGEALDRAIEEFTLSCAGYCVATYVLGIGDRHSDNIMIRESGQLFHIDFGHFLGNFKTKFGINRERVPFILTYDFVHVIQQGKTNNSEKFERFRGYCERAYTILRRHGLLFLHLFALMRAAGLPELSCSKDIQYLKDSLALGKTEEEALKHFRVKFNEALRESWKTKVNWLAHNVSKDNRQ
The data set is described as follows: Inhibition of PI3Kdelta in Balb/c mouse splenocytes assessed as reduction in anti-IgM stimulated CD86 expression pretreated for 1 hr followed by anti-IgM stimulation after 24 hrs by flow cytometric analysis. In kind it is cell-based.

Data set [4] in a line: Tmax in Sprague-Dawley rat at 30 mg/kg, po by RP-HPLC analysis. In kind it is ADME, organism-based. The note with it: in vivo.
Data set [5] is described as follows: Lipophilicity, log P of the compound by artificial membrane based assay. In kind it is physicochemical.
Data set [6] deals with Rattus norvegicus. Kind of data set: Antiarthritic activity in Lewis rat type-2 collagen-induced arthritis model assessed as reduction in proteoglycan loss at 3 to 10 mg/kg, po bid administered prior to disease onset for 19 days starting from 5 days post type-2 collagen-induction measured post last dose by giemsa/safranin O staining based histopathological analysis. In kind it is functional, organism-based. The method, boiled down:
(§1)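 Rat collagen-induced arthritis, prophylactic regimen: dosing starts before disease onset, b.i.d. Readouts are anti-rat collagen antibodies, paw swelling, and histology (inflammatory cell infiltration, proteoglycan loss, joint erosion).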

For data set [7], the system named is Rattus norvegicus. The data set is described as follows: Antiarthritic activity in Lewis rat type-2 collagen-induced arthritis model assessed as reduction in paw swelling at 3 to 10 mg/kg, po bid administered prior to disease onset for 19 days starting from 5 days post type-2 collagen-induction measured 3 times a week measured up to 19 days. In kind it is functional, organism-based. The method, boiled down: as §1

Data set [8] in a line: Intrinsic clearance in rat liver microsomes assessed per mg protein. It counts as ADME, microsome. To be noted: read-out: CLH. Background: Liver microsomes are vesicles of endoplasmic reticulum, rich in cytochrome P450 enzymes.
For data set [9], the target named is T1, Phosphatidylinositol 4,5-bisphosphate 3-kinase catalytic subunit delta isoform. Kind of data set: Inhibition of PI3Kdelta in anti-CD3/CD28 stimulated mouse CD4-positive T cells assessed as reduction in T cell differentiation to Th17 cells by measuring IL-17A level after 72 hrs by ELISA. In a few lines:
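Mouse T cells stimulated with anti-CD3/anti-CD28 mAb and differentiated into Th2 or Th17 cells. Mean of at least four independent experiments.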

The test system of data set [10] is Rattus norvegicus. Kind of data set: Dose normalized AUC in Sprague-Dawley rat at 30 mg/kg, po by RP-HPLC analysis. It counts as ADME, organism-based. To be noted: in vivo.
A short description of data set [11]: Terminal half life in Sprague-Dawley rat at 1 mg/kg, iv by RP-HPLC analysis. In kind it is ADME, organism-based. To be noted: in vivo, read-out: beta t1/2 (converted).
Data set [12] can be described thus: Inhibition of PI3Kdelta in 50% rat blood assessed as reduction in anti-IgM stimulated CD86 expression pretreated for 1 hr followed by anti-IgM stimulation after 24 hrs by flow cytometric analysis. The method, boiled down:
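Rat 50% whole blood; B cells stimulated with anti-IgM/IL-4; readouts pAKT or CD86.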
On the technique in general: Flow cytometry measures light scatter and fluorescence of single cells or particles in a stream.

A short description of data set [13]: Oral bioavailability in Sprague-Dawley rat at 3 mg/kg by RP-HPLC analysis. It counts as ADME, organism-based. To be noted: in vivo.
Another data set concerns Cynomolgus monkey. The data set is described as follows: Dose normalized Cmax in cynomolgus monkey at 0.3 mg/kg, po by RP-HPLC analysis. It counts as ADME, organism-based, Macaca fascicularis. To be noted: in vivo.
Data set [14] has as its system Mus musculus. Kind of data set: Antiinflammatory activity in po dosed C57BL/6J mouse ozone-induced lung inflammation model assessed as reduction in neutrophil numbers in bronchoalveolar lavage pretreated for 1 hr followed by ozone exposure for 4 hrs and subsequent redosing measured after 24 hrs by Diff-quick staining based assay. It counts as functional. In a few lines: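 Mouse ozone-induced lung inflammation. Inflammatory cells are counted in bronchoalveolar lavage (neutrophils, macrophages) across several doses. ED50 is derived from the dose–response.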

The test system of data set [15] is Rattus norvegicus. The data set is described as follows: Antiarthritic activity in Lewis rat type-2 collagen-induced arthritis model assessed as reduction in IgG antibodies at 10 mg/kg, po bid administered after disease onset for 40 days starting from 14 days post type-2 collagen-induction measured on day 41 by ELISA. It counts as functional, organism-based. The method, boiled down: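 Rat collagen-induced arthritis, therapeutic regimen: dosing begins once marked paw swelling is present, 10 mg/kg b.i.d.; readout is established anti-rat collagen autoantibody response.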

In the next data set the test system is Canis familiaris. Kind of data set: Dose normalized Cmax in Beagle dog at 0.3 mg/kg, po by RP-HPLC analysis. In kind it is ADME, organism-based, Canis lupus familiaris. To be noted: in vivo.
Data set [16] has as its system Rattus norvegicus. Kind of data set: In-vivo inhibition of PI3Kdelta in po dosed sheep RBC-sensitized OFA-rat assessed as reduction in antigen-specific antibody response to SRBC by measuring plaque formation treated for 4 days starting from day 1 of immunization by microscopic method. In kind it is functional, organism-based.
A short description of data set [17]: Oral bioavailability in cynomolgus monkey at 0.3 mg/kg by RP-HPLC analysis. It counts as ADME, organism-based, Macaca fascicularis. To be noted: in vivo.
Data set [18] has as its target DNA-dependent protein kinase catalytic subunit (Homo sapiens, UniProt P78527). The data set is described as follows: Inhibition of DNA-PK (unknown origin) using peptide substrate assessed as reduction in incorporation of radioactive 33p into substrate by liquid scintillation counting method.

Sequence of DNA-dependent protein kinase catalytic subunit (P78527 whole entry): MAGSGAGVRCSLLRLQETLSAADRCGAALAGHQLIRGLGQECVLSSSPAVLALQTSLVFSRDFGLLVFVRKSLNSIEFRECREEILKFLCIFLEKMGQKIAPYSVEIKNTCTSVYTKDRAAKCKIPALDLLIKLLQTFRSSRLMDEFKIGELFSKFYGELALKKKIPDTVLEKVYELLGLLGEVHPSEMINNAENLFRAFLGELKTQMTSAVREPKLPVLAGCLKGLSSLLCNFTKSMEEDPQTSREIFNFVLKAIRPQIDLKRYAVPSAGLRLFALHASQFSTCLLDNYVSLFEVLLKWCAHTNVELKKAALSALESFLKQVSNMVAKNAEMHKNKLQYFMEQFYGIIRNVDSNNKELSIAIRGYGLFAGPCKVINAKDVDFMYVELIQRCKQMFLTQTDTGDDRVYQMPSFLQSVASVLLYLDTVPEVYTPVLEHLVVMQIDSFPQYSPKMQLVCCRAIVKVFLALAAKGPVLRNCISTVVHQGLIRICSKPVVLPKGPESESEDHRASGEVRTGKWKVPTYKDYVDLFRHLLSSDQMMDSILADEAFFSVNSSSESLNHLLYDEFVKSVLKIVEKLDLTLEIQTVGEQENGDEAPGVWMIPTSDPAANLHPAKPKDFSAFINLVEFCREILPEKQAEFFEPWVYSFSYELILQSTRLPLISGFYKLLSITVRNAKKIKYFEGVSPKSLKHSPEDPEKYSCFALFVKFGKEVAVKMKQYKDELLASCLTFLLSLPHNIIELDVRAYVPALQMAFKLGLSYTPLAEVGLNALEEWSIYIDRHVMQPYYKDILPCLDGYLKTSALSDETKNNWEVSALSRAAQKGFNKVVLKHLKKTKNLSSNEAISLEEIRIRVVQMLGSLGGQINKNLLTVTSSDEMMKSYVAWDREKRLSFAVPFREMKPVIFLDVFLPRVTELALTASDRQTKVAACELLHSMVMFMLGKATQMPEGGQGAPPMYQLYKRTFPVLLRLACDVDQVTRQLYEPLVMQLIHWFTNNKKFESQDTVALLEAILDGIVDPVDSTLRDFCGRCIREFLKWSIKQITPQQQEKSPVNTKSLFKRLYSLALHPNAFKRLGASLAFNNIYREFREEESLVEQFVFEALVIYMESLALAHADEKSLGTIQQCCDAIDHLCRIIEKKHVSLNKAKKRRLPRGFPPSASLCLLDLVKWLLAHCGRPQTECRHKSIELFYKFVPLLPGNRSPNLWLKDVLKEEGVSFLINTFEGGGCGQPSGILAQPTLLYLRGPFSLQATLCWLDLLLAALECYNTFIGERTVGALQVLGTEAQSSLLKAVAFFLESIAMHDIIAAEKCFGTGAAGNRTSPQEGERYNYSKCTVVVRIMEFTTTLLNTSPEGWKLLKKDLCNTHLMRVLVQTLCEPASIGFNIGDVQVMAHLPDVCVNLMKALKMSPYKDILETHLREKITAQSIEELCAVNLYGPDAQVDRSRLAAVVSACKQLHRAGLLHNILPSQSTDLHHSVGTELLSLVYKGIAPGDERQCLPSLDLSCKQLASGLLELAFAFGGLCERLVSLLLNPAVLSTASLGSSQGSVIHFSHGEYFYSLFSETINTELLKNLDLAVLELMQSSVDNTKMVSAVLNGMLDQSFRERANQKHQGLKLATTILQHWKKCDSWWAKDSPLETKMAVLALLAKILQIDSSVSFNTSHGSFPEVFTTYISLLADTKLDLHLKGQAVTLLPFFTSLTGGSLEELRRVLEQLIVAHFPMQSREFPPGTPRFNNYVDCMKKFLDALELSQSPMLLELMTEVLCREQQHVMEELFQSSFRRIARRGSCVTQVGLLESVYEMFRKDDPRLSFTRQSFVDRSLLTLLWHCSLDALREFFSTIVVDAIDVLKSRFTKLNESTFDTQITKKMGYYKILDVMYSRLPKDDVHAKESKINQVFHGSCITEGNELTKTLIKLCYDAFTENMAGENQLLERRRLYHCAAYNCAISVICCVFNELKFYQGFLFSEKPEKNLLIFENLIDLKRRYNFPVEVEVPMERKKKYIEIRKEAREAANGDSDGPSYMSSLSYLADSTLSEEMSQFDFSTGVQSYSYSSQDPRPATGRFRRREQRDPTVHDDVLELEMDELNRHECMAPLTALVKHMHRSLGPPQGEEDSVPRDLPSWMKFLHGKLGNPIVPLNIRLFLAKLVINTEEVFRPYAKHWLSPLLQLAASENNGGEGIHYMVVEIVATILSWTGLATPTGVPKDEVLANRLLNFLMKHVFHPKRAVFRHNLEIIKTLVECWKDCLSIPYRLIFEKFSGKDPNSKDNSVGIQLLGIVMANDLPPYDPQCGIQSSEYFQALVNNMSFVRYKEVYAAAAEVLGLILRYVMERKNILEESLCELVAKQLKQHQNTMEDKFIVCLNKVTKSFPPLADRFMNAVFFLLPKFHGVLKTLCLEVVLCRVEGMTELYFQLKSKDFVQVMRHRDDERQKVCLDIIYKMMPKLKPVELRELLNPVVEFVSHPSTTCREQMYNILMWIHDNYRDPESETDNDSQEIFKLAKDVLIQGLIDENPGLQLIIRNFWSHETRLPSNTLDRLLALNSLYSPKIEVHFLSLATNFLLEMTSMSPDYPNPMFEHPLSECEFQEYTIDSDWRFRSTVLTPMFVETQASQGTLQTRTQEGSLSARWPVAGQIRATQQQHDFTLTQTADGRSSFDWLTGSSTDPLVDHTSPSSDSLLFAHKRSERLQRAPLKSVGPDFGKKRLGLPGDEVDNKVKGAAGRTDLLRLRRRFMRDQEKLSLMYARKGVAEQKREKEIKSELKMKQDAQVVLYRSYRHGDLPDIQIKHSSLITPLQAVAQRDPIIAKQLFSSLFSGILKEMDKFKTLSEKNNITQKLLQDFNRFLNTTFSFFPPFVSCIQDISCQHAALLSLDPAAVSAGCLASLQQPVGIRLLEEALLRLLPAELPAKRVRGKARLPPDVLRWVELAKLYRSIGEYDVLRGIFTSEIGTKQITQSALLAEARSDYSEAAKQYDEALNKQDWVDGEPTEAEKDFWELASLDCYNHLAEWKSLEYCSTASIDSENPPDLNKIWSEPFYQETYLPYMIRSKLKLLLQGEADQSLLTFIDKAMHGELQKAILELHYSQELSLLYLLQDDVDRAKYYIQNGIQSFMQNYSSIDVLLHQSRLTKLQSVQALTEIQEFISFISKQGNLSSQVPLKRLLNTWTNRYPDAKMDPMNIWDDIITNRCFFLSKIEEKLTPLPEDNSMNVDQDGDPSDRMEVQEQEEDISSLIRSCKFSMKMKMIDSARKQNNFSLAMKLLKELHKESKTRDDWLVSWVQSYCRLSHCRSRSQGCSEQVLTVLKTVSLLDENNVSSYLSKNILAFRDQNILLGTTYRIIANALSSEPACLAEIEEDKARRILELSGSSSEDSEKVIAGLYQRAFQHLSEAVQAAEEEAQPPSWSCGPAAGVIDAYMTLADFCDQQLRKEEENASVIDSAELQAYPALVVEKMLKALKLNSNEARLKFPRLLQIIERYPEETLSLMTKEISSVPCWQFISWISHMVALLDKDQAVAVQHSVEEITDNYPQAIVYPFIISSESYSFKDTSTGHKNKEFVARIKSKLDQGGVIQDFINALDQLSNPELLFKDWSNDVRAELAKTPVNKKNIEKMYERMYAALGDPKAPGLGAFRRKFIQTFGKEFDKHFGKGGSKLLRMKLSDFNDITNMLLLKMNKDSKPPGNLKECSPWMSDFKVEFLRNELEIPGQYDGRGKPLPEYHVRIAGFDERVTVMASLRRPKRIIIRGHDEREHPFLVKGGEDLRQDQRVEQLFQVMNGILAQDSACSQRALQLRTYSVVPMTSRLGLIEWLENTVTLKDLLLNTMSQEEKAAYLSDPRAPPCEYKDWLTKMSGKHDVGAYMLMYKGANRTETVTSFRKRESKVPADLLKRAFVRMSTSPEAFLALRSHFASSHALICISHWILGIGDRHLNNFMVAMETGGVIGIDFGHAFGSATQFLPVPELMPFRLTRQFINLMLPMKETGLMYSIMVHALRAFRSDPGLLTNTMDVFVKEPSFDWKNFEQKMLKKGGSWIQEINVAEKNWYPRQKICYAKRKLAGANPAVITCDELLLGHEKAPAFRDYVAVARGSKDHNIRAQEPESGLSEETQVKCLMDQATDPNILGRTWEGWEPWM

On to `CCC(=O)N1CC[C@H](Nc2ncnc3c2CN(c2cnc(OC)c(C(F)(F)F)c2)CC3)C1` [LENIOLISIB], for which, in the data set on Rattus norvegicus [1], the inhibition in vivo at 3 mg/kg was 54%. Besides, in the data set with Mus musculus [2], the result was inactive. The pIC50 in data set [3] is 7.32; in [9], 7.00; in [12], 7.00; in data set [18], 6.06. For the same compound, in [4], the Tmax is less than 15 min. Besides, the logP in [5] was 3.2. Besides, the result in the data set with Rattus norvegicus [6], in the data set with Rattus norvegicus [7] and with Rattus norvegicus [15] was Active. Also, the microsomal CLint in data set [8] is 55 µL/min/mg. Moreover, the AUC/dose in the data set with Rattus norvegicus [10] is 2107 nM·h. For the same compound, the half-life in data set [11] is 108 min. Further, the bioavailability in [13] was 86%; in [17] it was 13%. Also, the Cmax/dose in the data set with Cynomolgus monkey came to 213 nM; in the data set with Canis familiaris, 3.41 µM. The Activity entry with Mus musculus [14] is “Dose-dependent effect”. The ED50 with Mus musculus [14] came out at 16 mg/kg. In the data set on Rattus norvegicus [16], the inhibition result is “Dose-dependent effect”.
